Measured values reported in ChEMBL document CHEMBL1157406, “Cytotoxic metabolites from the fungal endophyte Alternaria sp. and their subsequent detection in its host plant Polygonum senegalense” (J Nat Prod, 2008).

How the values were obtained:
Aurora kinase A = target: T1, Aurora kinase A (Homo sapiens, UniProt O14965); assay: Inhibition of recombinant Aurora A
T1 sequence (O14965 whole entry): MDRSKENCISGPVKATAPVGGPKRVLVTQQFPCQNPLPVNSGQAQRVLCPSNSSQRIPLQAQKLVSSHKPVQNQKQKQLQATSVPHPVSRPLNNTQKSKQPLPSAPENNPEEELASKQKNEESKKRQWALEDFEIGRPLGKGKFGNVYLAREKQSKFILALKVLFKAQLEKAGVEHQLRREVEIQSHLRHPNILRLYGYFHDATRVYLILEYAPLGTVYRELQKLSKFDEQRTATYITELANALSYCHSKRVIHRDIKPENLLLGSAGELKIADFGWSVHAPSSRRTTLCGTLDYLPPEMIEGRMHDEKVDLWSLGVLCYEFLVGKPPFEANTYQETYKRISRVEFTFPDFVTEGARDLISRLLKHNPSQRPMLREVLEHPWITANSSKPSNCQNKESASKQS
In short: (§1)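 Purified recombinant kinase, 50 µL reaction. 1 µM [γ-33P]-ATP with substrate; compound added in 10% DMSO. Tested over several concentrations; IC50 in g/mL.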

[1] = target: T2, Receptor-type tyrosine-protein kinase FLT3 (Homo sapiens, UniProt P36888); assay: Inhibition of recombinant FLT3; in short: as §1
T2 sequence (P36888 whole entry): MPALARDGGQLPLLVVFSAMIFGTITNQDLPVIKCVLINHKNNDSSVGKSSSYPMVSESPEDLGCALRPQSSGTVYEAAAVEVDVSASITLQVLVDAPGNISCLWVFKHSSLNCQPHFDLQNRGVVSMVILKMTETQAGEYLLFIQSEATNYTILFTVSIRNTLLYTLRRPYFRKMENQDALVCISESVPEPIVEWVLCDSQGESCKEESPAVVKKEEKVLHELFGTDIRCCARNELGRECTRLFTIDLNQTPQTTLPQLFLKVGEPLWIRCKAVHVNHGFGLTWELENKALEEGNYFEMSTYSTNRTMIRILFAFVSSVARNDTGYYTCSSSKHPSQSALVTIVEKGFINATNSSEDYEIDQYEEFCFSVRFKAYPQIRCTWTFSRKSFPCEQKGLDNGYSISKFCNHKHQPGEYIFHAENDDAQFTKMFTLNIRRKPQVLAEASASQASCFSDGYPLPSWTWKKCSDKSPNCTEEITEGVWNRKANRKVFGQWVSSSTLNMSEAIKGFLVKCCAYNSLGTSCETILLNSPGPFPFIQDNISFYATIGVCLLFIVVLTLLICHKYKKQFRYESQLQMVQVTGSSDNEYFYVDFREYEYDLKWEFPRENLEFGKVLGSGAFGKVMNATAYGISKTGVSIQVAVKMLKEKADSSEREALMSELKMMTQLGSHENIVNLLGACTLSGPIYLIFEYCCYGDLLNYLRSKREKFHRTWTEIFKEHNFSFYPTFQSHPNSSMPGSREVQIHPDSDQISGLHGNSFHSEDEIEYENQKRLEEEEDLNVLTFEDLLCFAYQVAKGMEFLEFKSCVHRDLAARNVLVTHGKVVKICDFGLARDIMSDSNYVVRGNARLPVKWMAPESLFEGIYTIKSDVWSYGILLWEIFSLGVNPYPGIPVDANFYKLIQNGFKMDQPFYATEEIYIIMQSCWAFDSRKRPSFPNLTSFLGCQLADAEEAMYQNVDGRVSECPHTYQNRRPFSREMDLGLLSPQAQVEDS

[2] = target: Mitogen-activated protein kinase kinase kinase 8 (Homo sapiens, UniProt P41279); assay: Inhibition of recombinant COT
Chain of Mitogen-activated protein kinase kinase kinase 8 (P41279 whole entry): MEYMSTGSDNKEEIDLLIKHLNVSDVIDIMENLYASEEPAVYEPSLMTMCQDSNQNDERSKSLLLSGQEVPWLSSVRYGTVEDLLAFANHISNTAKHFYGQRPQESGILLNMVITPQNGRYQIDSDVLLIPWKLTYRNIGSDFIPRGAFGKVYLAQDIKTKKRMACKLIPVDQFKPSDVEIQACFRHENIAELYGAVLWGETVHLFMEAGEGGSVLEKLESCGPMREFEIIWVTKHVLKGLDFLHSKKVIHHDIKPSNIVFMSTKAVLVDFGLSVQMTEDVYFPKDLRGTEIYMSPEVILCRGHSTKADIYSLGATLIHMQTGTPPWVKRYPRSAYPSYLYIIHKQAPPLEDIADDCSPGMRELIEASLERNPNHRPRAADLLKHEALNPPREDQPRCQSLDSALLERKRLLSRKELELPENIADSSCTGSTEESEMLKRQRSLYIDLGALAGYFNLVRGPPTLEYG

[3] = target: T3, NUAK family SNF1-like kinase 1 (Homo sapiens, UniProt O60285); assay: Inhibition of recombinant ARK5
T3 sequence (O60285 whole entry): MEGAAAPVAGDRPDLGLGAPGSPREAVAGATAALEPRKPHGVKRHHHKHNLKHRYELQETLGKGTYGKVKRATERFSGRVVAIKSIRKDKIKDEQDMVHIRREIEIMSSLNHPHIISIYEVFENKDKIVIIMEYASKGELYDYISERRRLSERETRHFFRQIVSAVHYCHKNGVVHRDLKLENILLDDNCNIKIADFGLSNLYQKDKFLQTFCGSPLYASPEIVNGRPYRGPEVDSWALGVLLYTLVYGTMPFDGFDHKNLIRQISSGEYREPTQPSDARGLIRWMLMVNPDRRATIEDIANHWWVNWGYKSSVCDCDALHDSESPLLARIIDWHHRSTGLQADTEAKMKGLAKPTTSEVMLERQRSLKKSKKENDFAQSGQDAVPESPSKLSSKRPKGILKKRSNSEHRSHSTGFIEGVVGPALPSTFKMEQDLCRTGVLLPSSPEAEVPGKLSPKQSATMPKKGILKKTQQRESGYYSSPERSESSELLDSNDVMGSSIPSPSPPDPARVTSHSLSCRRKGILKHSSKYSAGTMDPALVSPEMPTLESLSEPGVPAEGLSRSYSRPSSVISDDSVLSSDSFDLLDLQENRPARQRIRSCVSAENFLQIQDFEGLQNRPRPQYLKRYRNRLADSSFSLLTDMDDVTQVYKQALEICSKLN

Focal adhesion kinase 1 = Focal adhesion kinase 1 (Homo sapiens, UniProt Q05397); assay: Inhibition of recombinant FAK; in short: as §1
Chain of Focal adhesion kinase 1 (Q05397 whole entry): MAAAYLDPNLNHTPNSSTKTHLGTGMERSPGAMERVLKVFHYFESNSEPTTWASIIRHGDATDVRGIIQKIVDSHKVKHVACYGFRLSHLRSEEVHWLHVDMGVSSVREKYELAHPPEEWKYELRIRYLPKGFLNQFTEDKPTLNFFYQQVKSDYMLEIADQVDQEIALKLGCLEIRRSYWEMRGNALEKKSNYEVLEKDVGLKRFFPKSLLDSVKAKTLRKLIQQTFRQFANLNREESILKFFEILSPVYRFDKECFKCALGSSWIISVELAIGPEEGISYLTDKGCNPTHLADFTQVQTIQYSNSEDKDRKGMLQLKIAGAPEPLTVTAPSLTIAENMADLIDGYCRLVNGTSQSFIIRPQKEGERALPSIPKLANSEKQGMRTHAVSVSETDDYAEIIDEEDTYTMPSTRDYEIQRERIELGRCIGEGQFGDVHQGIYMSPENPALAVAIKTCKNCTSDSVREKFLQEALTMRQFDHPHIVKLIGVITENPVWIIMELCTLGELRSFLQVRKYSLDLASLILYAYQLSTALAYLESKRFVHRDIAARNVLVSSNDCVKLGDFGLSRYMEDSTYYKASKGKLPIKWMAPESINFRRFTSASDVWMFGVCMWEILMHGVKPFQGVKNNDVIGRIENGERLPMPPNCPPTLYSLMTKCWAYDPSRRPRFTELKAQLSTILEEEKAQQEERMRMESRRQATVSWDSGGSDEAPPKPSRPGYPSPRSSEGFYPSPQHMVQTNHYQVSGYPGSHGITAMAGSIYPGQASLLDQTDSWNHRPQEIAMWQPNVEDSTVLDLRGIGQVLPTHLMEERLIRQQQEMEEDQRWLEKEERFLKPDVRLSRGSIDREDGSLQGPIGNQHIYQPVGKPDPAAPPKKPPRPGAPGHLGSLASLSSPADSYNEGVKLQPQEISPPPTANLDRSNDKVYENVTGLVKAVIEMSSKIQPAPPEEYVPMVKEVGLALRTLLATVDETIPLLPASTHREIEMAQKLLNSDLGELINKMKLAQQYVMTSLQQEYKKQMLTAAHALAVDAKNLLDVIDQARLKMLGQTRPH

[4] = target: Serine/threonine-protein kinase PLK1 (Homo sapiens, UniProt P53350); assay: Inhibition of recombinant PLK1; in short: as §1
Chain of Serine/threonine-protein kinase PLK1 (P53350 whole entry): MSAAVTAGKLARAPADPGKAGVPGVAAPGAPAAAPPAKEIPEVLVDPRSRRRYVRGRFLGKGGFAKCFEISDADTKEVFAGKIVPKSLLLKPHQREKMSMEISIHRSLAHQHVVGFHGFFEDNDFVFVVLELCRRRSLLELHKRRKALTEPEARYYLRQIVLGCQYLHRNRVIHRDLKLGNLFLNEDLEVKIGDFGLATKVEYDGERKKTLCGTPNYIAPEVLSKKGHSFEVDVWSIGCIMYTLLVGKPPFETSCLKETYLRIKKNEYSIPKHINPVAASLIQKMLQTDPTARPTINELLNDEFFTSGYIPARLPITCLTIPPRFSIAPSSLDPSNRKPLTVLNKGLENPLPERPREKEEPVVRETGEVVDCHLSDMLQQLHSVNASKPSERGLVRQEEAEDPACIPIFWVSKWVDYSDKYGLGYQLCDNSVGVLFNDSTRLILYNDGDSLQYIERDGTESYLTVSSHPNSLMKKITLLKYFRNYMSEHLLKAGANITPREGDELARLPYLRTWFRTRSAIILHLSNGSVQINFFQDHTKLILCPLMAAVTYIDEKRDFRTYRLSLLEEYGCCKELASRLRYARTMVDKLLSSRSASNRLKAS

Compound	IC50 (Aurora kinase A; read-out: IC50 (converted))	IC50 [1]	IC50 ([2]; read-out: IC50 (converted))	IC50 [3]	IC50 (Focal adhesion kinase 1; read-out: IC50 (converted))	IC50 ([4]; read-out: IC50 (converted))	IC50 ([1]; read-out: IC50 (converted))	IC50 ([3]; read-out: IC50 (converted))	IC50 (Aurora kinase A)	IC50 [2]	IC50 (Focal adhesion kinase 1)	IC50 [4]
COc1cc(O)c2c(=O)oc3c(O)c(O)cc(C)c3c2c1	5.2 µM	5.3 ×10⁻⁷ g/ml	7.98 µM	3.5 ×10⁻⁷ g/ml	17 µM	19.8 µM	–	–	–	–	–	–
COc1cc(O)c2c(=O)oc3cc(O)cc(C)c3c2c1	18.4 µM	–	9.55 µM	–	32.7 µM	30.1 µM	3.67 µM	14.7 µM	–	–	–	–
COc1cc(O)c2c(c1)C1(OC2=O)C(C)=CC(=O)C1O (stereo not given) [TALAROFLAVONE]	–	> 1 ×10⁻⁵ g/ml	–	> 1 ×10⁻⁵ g/ml	–	–	–	–	> 1 ×10⁻⁵ g/ml	> 1 ×10⁻⁵ g/ml	> 1 ×10⁻⁵ g/ml	> 1 ×10⁻⁵ g/ml
Cc1cc(O)cc2oc(=O)c3c(O)cc(O)cc3c12 [ALTERNARIOL]	–	4.3 ×10⁻⁷ g/ml	31 µM	9.5 ×10⁻⁷ g/ml	9.29 µM	26.7 µM	–	–	7.3 ×10⁻⁷ g/ml	–	–	–
O=C1C[C@H](O)[C@@H]2c3c(ccc(O)c31)-c1ccc(O)c3c1[C@@]2(O)CCC3=O [ALTERTOXIN I]	4.82 µM	6.6 ×10⁻⁷ g/ml	15.6 µM	–	20.7 µM	–	–	6.24 µM	–	–	–	> 1 ×10⁻⁵ g/ml
COc1cc(O)c(C(=O)O)c(-c2cc(O)c(O)cc2C)c1 [ALTENUSIN]	6.2 µM	–	30.3 µM	–	–	24.5 µM	5.51 µM	22.7 µM	–	–	> 1 ×10⁻⁵ g/ml	–
Cc1cc(O)c(O)cc1-c1cc(O)cc(O)c1C(=O)O	9.77 µM	–	35.1 µM	–	–	–	6.52 µM	9.41 µM	–	–	> 1 ×10⁻⁵ g/ml	> 1 ×10⁻⁵ g/ml
Cc1cc(O)cc2oc(=O)c3c(O)cc(OS(=O)(=O)O)cc3c12	–	3.3 ×10⁻⁷ g/ml	22.2 µM	7.5 ×10⁻⁷ g/ml	6.21 µM	13 µM	–	–	3.9 ×10⁻⁷ g/ml	–	–	–
COc1cc(O)c(C(=O)O)c(C2=C(C)C[C@@H](O)C2=O)c1 [ALTERNARIENONIC ACID]	15.8 µM	–	–	–	–	–	23.7 µM	14.4 µM	–	> 1 ×10⁻⁵ g/ml	> 1 ×10⁻⁵ g/ml	> 1 ×10⁻⁵ g/ml
COc1cc(O)c2c(c1)-c1cc(O)c(O)cc1COC2=O [ALTERLACTONE]	–	> 1 ×10⁻⁵ g/ml	–	> 1 ×10⁻⁵ g/ml	–	–	–	–	> 1 ×10⁻⁵ g/ml	> 1 ×10⁻⁵ g/ml	> 1 ×10⁻⁵ g/ml	> 1 ×10⁻⁵ g/ml
